PMC10692386 (Acta Pharmaceutica Sinica. B, 2023)
In brackets after ≈: the same amount, converted by molar mass.

Experiments:
[1] = Acute toxicity assay; format: in vivo, ICR mice; conditions: single intragastric administration of 1.2 g/kg
Outline: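 ICR mice, 24–28 g, aged 5–6 weeks (4 male, 4 female), were randomised into 4 groups. Test compound was given as a single intragastric dose. Body weight, behaviour and coat colour were followed for 14 days. Mice were then euthanised, and kidney, lung, spleen, liver, heart and brain were HE-stained for histology.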

[2] = test system: HIV-1 mutant E138K; test: Anti-HIV-1 efficacy against mutant E138K in MT-4 cells; format: cell-based; conditions: Human immunodeficiency virus 1, MT4, read-out: EC50 E138K
Outline: (§1)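 MT-4 cells were infected with HIV-1 RT mutant strains. EC50 was the concentration giving 50% protection against viral cytopathicity, averaged from at least three independent experiments. Cytotoxicity in mock-infected cultures was read by MTT.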

[3] = molecular target: CYP2C19 (Homo sapiens, UniProt P33261); test: biochemical
[4] = molecular target: T1, CYP1A2 (Homo sapiens, UniProt P05177); test: Cytochrome P450 inhibition assay, CYP1A2; format: in vitro ADME
T1 sequence (P05177 1-516): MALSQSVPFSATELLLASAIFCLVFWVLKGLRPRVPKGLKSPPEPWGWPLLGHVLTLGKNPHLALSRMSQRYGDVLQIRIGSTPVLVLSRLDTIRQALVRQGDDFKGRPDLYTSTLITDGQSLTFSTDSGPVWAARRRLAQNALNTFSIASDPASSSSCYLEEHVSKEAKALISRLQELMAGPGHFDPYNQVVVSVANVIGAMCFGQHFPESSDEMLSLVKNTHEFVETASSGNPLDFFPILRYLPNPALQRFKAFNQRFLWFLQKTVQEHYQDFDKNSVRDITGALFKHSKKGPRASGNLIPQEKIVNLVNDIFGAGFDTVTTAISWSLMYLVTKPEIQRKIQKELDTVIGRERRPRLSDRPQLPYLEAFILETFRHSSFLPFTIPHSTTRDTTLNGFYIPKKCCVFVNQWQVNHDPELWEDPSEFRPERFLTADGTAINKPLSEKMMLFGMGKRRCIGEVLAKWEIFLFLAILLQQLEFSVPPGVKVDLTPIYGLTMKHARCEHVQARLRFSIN

[5] = Aqueous solubility; format: physicochemical
[6] = test system: HIV-1 mutant K103N + Y181C; test: Anti-HIV-1 efficacy against mutant K103N + Y181C in MT-4 cells; format: cell-based; conditions: Human immunodeficiency virus 1, MT4, read-out: EC50 K103N + Y181C
Outline: as §1

[7] = test system: HIV-1 mutant L100I; test: Anti-HIV-1 efficacy against mutant L100I in MT-4 cells; format: cell-based; conditions: Human immunodeficiency virus 1, MT4, read-out: EC50 L100I
Outline: as §1

[8] = test system: HIV-1 mutant Y181C; test: Anti-HIV-1 efficacy against mutant Y181C in MT-4 cells; format: cell-based; conditions: Human immunodeficiency virus 1, MT4, read-out: EC50 Y181C
Outline: as §1

[9] = test system: K103N, L100I, E138K, Y181C, and K103N + Y181C; test: Anti-HIV-1 efficacy against mutant panel; format: cell-based; conditions: Human immunodeficiency virus 1, read-out: EC50 value range
Outline: as §1

[10] = molecular target: WT HIV-1 RT (Human immunodeficiency virus type 1 group M subtype B, UniProt P03366); test: Inhibition of WT HIV-1 RT; format: biochemical
[11] = PK study in Sprague-Dawley rats; format: in vivo; conditions: rat, plasma
Outline: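 Six SD rats, 180–220 g, were fasted 12 h and randomised into an intravenous arm (1 mg/kg) and an intragastric arm. Blood was drawn from pre-dose to 720 min into heparin, and plasma was stored at −80 °C. Plasma was precipitated with acetonitrile, dried under nitrogen, reconstituted and assayed by HPLC-MS/MS. PK parameters and bioavailability came from concentration–time data.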

[12] = molecular target: CYP3A4 (Homo sapiens, UniProt P08684); test: Cytochrome P450 inhibition assay, CYP3A4; format: in vitro ADME
[13] = molecular target: CYP2D6 (Homo sapiens, UniProt P10635); test: Cytochrome P450 inhibition assay, CYP2D6; format: in vitro ADME
[14] = molecular target: hERG potassium channels (Homo sapiens, UniProt Q12809); test: hERG channel Qpatch assay in CHO-hERG cells; format: cell-based
[15] = test system: HIV-1 mutant K103N; test: Anti-HIV-1 efficacy against mutant K103N in MT-4 cells; format: cell-based; conditions: Human immunodeficiency virus 1, MT4, read-out: EC50 K103N
Outline: as §1

[16] = test system: WT HIV-1; test: Anti-HIV-1 activity in MT-4 cells infected with HIV-1; format: cell-based
[17] = molecular target: CYP2C9 (Homo sapiens, UniProt P11712); test: Cytochrome P450 inhibition assay, CYP2C9; format: in vitro ADME
[18] = test system: HIV-1 mutant Y188L; test: Anti-HIV-1 efficacy against mutant Y188L in MT-4 cells; format: cell-based; conditions: Human immunodeficiency virus 1, MT4, read-out: EC50 Y188L
Outline: as §1

[19] = Cytotoxicity in mock-infected MT-4 cell cultures; format: cell-based; conditions: human, mock-infected MT-4 cells

Sequence of hERG potassium channels (Q12809 whole entry): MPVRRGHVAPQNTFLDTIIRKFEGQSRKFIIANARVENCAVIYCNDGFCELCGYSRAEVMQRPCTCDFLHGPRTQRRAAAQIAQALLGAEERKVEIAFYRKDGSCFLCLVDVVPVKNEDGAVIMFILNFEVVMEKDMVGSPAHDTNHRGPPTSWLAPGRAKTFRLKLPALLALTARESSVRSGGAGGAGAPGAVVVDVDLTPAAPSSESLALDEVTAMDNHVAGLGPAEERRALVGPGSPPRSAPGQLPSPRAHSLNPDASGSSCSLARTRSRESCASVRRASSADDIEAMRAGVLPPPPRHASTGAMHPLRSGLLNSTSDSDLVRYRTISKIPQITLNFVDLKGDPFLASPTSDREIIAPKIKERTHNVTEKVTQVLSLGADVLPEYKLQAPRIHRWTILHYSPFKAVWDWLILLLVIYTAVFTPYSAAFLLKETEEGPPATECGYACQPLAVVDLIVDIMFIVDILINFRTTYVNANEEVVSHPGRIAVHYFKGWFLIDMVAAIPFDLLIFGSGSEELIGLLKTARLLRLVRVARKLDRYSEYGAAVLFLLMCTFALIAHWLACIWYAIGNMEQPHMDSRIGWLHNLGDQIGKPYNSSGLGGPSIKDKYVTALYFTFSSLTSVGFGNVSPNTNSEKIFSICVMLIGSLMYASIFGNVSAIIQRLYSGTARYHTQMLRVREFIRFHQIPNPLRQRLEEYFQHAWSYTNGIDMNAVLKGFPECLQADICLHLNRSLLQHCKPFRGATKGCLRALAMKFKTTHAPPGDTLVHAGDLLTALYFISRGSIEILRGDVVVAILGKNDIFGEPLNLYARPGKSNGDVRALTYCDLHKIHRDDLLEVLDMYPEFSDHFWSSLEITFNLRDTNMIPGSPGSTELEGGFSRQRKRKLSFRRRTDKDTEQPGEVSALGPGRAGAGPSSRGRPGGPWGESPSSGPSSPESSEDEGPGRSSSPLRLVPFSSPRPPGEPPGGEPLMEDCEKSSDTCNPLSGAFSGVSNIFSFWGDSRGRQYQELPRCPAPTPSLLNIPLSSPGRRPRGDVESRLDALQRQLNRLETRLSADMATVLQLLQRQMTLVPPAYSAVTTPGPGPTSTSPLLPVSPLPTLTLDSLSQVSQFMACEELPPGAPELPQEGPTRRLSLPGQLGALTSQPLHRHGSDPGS
Sequence of CYP2C19 (P33261 whole entry): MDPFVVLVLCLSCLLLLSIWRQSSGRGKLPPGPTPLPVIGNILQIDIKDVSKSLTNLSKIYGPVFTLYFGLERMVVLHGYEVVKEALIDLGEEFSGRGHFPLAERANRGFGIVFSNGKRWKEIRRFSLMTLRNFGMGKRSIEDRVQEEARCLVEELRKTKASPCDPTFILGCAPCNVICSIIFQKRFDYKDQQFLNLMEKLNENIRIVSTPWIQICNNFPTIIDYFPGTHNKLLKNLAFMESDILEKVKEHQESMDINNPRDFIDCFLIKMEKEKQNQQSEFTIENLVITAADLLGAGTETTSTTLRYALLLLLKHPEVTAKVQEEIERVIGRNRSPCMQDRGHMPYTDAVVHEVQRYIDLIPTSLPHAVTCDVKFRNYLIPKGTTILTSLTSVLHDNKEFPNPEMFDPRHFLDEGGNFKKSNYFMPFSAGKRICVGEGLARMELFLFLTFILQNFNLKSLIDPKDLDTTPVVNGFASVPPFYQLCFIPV
Sequence of CYP2C9 (P11712 whole entry): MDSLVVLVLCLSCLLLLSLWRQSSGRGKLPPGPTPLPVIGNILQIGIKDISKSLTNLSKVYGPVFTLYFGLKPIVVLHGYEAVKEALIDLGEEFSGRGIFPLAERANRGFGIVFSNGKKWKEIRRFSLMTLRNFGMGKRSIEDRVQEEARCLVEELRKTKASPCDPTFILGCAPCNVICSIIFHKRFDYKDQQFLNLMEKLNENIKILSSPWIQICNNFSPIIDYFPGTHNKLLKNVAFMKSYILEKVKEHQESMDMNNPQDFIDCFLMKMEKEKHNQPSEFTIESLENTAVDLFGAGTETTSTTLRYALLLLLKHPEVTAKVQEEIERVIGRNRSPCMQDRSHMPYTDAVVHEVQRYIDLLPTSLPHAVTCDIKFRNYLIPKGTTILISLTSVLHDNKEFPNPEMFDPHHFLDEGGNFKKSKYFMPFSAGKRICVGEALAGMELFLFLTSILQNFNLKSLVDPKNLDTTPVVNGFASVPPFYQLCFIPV
Sequence of CYP2D6 (P10635 whole entry): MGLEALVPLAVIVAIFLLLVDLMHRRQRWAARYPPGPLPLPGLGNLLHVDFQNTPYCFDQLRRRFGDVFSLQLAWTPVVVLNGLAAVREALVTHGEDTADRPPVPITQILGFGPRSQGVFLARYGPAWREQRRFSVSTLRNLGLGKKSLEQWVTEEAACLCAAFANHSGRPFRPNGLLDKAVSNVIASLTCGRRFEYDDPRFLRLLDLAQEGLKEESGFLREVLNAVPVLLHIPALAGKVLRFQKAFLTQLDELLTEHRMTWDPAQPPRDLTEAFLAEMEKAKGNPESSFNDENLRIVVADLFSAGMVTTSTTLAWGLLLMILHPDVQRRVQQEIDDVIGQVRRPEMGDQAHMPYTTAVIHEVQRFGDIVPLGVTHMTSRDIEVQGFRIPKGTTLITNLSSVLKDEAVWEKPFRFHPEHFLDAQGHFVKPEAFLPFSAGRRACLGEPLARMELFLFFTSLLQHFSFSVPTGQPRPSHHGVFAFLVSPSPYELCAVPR
Sequence of CYP3A4 (P08684 whole entry): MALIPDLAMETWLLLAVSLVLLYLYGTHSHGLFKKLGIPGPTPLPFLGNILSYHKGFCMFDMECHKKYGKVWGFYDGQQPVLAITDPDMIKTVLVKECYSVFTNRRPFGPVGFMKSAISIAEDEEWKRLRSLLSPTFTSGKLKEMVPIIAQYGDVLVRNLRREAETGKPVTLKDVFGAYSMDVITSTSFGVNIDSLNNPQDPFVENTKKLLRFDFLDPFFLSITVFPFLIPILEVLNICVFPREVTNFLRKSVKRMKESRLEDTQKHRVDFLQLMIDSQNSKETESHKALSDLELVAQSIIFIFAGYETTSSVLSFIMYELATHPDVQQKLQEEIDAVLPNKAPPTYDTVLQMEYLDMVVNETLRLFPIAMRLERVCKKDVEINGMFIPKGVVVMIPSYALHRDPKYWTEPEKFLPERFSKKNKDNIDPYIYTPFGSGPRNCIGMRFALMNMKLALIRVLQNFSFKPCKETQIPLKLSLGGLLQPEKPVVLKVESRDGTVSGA

Q: What does the source list for `Cn1c(Cn2ccc(C(F)(F)F)c(Oc3cccc4cnccc34)c2=O)n[nH]c1=O` [7w]?
A: Pathological damage of six main organs (HE staining) ([1]; after 14 days): no obvious pathological damage; Behavior and weight ([1]; observed 14 days): normal behavior and weight; Mortality ([1]; observed 14 days): did not result in any fatalities; EC50 [2]: 49 ± 13 nM; IC50 [3]: 26.8 µM; IC50 [4]: > 50 µM; solubility ([5]; pH 2, aqueous buffer): 4470 µg/mL (≈ 10700 µM); solubility ([5]; pH 7, aqueous buffer): 38 µg/mL (≈ 91.1 µM); solubility ([5]; pH 7.4, aqueous buffer): 53 µg/mL (≈ 127 µM); EC50 [6]: 140 ± 90 nM; EC50 [7]: 38 ± 17 nM; EC50 [8]: 50 ± 11 nM; EC50 [9]: 35 to 140 nM; IC50 [10]: 120 ± 7 nM; Cmax ([11]; iv, 1 mg/kg): 456 ± 51.1 ng/mL; Tmax ([11]; iv, 1 mg/kg): 4.98 min; half-life ([11]; iv, 1 mg/kg): 17.4 ± 12.6 min; AUC ([11]; iv, 1 mg/kg, AUC0‒t, 1.0 mg/kg (i.v.)): 229 ± 45.3 ng·h/mL; AUC ([11]; iv, 1 mg/kg, AUC0‒∞, 1.0 mg/kg (i.v.)): 230 ± 46 ng·h/mL; MRT ([11]; iv, 1 mg/kg, MRT0‒t, 1.0 mg/kg (i.v.)): 21.1 ± 2.5 min; MRT ([11]; iv, 1 mg/kg, MRT0‒∞, 1.0 mg/kg (i.v.)): 22 ± 28 min; Cmax ([11]; po, 5 mg/kg): 2888 ± 9.71 ng/mL; Tmax ([11]; po, 5 mg/kg): 25 ± 8.64 min; bioavailability ([11]; po, 5 mg/kg): 27.1 ± 0.0219%; half-life ([11]; po, 5 mg/kg): 107 ± 17.4 min; AUC ([11]; po, 5 mg/kg, AUC0‒t, 5.0 mg/kg (p.o.)): 304 ± 24.5 ng·h/mL; AUC ([11]; po, 5 mg/kg, AUC0‒∞, 5.0 mg/kg (p.o.)): 312 ± 25.3 ng·h/mL; MRT ([11]; po, 5 mg/kg, MRT0‒t, 5.0 mg/kg (p.o.)): 70.2 ± 9.18 min; MRT ([11]; po, 5 mg/kg, MRT0‒∞, 5.0 mg/kg (p.o.)): 85.2 ± 8.4 min; IC50 [12]: > 50 µM; IC50 [13]: > 50 µM; IC50 [14]: > 40 µM; EC50 [15]: 71 ± 19 nM; EC50 ([16]; Human immunodeficiency virus 1, MT4): 22 ± 10 nM; SI ([16]; selectivity index, the ratio of CC50/EC50, WT HIV-1): 12,497.73; IC50 [17]: 19.6 µM; EC50 [18]: 5.35 ± 2.15 µM; CC50 [19]: 274 ± 10.6 µM
